aSyn UTR inh: MLPCN primary screen, SNCA 5' untranslated region. alpha-synuclein 5'UTR reporter, inhibitor activity. 300,000 tested, 0.82% active. inhibition, % (tested at 7.5 µM). AID 1813; in the data active means inhibition above about 60%; inconclusive means no clear call, values can overlap the other calls;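 further: H4 neuroglioblastoma cells stably carrying SNCA 5'UTR luciferase fusion; 0% = DMSO wells and 100% = positive control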
Jurkat NFkB inh: inhibitors of the PMA/ionomycin-induced NF-kB reporter in Jurkat cells; PMA/ionomycin-induced NF-kB luciferase reporter, luminescence; inhibition, % at 4 µM; 330,000 tested, 0.53% active; AID 435003; in the data active means inhibition above about 50%
APP 5UTR inh: APP translation inhibition; SH-SY5Y APP 5'UTR-luciferase reporter, luminescence; inhibition, % at 2 µM; 190,000 tested, 0.82% active;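 active means inhibition above a set limit, derived from the sample mean plus 3 SD, cut at about 45% in these data; inconclusive means one replicate passes the limit while the other fails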
Lipid droplet: hepatic lipid droplet formation modulation | AML12 mouse hepatocytes, oleate lipid droplets, BODIPY imaging | 240,000 tested, 0.4% active | inhibition, % at 6.5 µM;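 active means lipid droplet intensity inhibited by at least 50%, with more than 500 cells counted; inconclusive means wells with under 300 cells, treated as cytotoxic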
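material = mouse AML12 hepatocyte cell line, fixed after treatment | also added = 100 µM oleic acid challenge | doses = compound at 6.5 µM only | schedule = overnight exposure | technique = Image-based BODIPY and DAPI two-channel analysis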
TAG inh: triacylglycerol accumulation inhibition | 230,000 tested, 0.66% active | inhibition, % at 12.5 µM | H9c2 cells, Nile Red lipid (TAG) fluorescence; cells loaded with 200 µM oleic acid;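 active means pattern-corrected inhibition of lipid staining of at least 50% with the nuclear-stain viability signal not falling by more than 50%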;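 further: 0% = DMSO wells and 100% = triacsin C control wells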
697 NFkB inh: lowers PMA/ionomycin-induced NF-kB signal in 697 B cells; 697 B-cell NF-kB luciferase reporter, 16 h; inhibition, % at 4 µM; 330,000 tested, 0.33% active; in the data active means inhibition above about 35%
Starred values were filed as active, the others as inactive; i = inactive; ? = inconclusive; · = not tested or not shown. Most compounds without a hit are left out; they make up all but 1.9% or so of the library.

SMILES | aSyn UTR inh | Jurkat NFkB inh | APP 5UTR inh | Lipid droplet | TAG inh | 697 NFkB inh
Cc1ccc(-n2c(-c3ccc(Br)cc3)c[n+]3c2CCc2ccc4cccnc4c2-3)cc1 | 86* | · | 3 | · | · | ·
Oc1ccc(Nc2nc(N3CCCC3)c3ccccc3n2)cc1 | i | -15 | 8 | · | 52* | -43
CN(C)/C=C/C(=O)/C=C/c1ccc(Cl)cc1 | -180 | -53 | -68 | 1 | · | -23
CC(=O)NC(c1ccc(C)cc1)c1cc(Cl)c2cccnc2c1O (stereo unspecified) | ? | 4 | · | -4 | 50* | -24
COc1ccc(CCNc2ccc(C(=O)O)cc2[N+](=O)[O-])cc1OC | 5 | 6 | -15 | -2 | 7 | -15
CCN(CC)CC(=O)Nc1ccc(-c2nc3cc(NC(=O)CN(CC)CC)ccc3o2)cc1 | -32 | -55 | 7 | 3 | 48 | -21
Cc1ccc(-n2c(Cl)c(Cl)nc(Cl)c2=O)cc1 | · | · | 97* | · | · | ·
COc1ccc(-c2nc(-c3ccccc3)nc(N3CCN(C)CC3)c2C#N)cc1 | 36 | 13 | 13 | · | 44 | 16
C[C@@H]1CN([C@@H](C)CO)S(=O)(=O)c2ccc(-c3ccc(C#N)cc3)cc2O[C@@H]1CN(C)Cc1ccccn1 | · | · | · | · | -3 | ·
Cc1nn(C)c(C)c1/C=C(\C#N)S(=O)(=O)c1ccc(F)cc1 | · | · | · | · | 4 | ·
CCC(=O)NC(c1ccco1)c1cc(Cl)c2cccnc2c1O (stereo unspecified) | 100* | -2 | -4 | 16 | -3 | 1
CCN(CCO)c1ccc(N=Nc2cc(C)[nH]n2)cc1 | 102* | -23 | · | -1 | -5 | -87
COc1ccc(NC(=O)CSc2nc3ccccc3c3nc4ccccc4n23)cc1 | · | · | 81* | 29 | · | ·
Cc1nc2nc(-c3cccs3)[nH]c2cc1Br | -149 | -77 | · | · | 0 | -87
COc1cc(C(=O)N/N=C/c2sccc2C)cc(OC)c1OC | 114* | · | 92* | ? | 45 | ·
COc1ccc(/C(C)=N/NC(=O)CNC(=O)/C=C\c2ccccc2)c(OC)c1 | 1 | -6 | · | 20 | · | -34
COc1ccc(C(=O)/C=C/C(=O)N(CC(=O)NC2CCCCC2)Cc2ccccc2OC)c(O)c1 | -36 | · | 75* | 7 | 57 | ·
O=C(Cn1ncc(Cl)c(Cl)c1=O)N1CCc2ccccc21 | 135* | · | 95* | -19 | 85 | ·
CN(CCCN1CCCCC1)C(=O)c1cc(COc2ccc(F)cc2F)on1 | -3 | -8 | · | -1 | 2 | -16
O=C(CSc1ccc2nnc(-c3ccccn3)n2n1)N1CCOCC1 | 1 | -1 | 59* | · | 13 | 8
COc1ccccc1CNC(=O)/C=C/c1ccc(Br)o1 | 16 | -5 | -3 | 2 | 51* | 22
O=C(NNC(=O)C(c1ccccc1)c1ccccc1)c1ccccn1 | 72* | 14 | 55* | -8 | · | 13
Cc1ccc(S(=O)(=O)N2CCC(C(=O)OCC(=O)NC3(C#N)CCCCC3)CC2)cc1C | -20 | 8 | · | · | 8 | 0
Cc1c(/C=N\NC(=O)C2COc3ccccc3O2)c2ccccc2n1C (stereo unspecified) | 102* | · | 91* | ? | 38 | ·
CN1CCN(CCC(=O)N/N=C/c2ccccc2F)CC1 | -4 | 1 | · | 0 | -20 | 29
SMILES | aSyn UTR inh | Jurkat NFkB inh | APP 5UTR inh | Lipid droplet | TAG inh | 697 NFkB inh
Cc1cc(C)c2cc(C#N)c(N3CCCN(C(=S)NCCCN(C)C)CC3)nc2c1 | 96* | -2 | · | -13 | · | -5
N/C(=N\OC(=O)c1ccc(F)cc1)c1cccc([N+](=O)[O-])c1 | -110 | -69 | · | 1 | · | -72
O=S(=O)(CCNCc1ccco1)NC1CCCCC1 | · | · | · | · | 0 | ·
Cc1ccc(C(=O)Nc2ccc3c(c2)OCCO3)c(C)c1 | 73* | -20 | · | -15 | -9 | -160
CCCCN(C)S(=O)(=O)c1ccc(C(=O)Nc2nnc(-c3cccs3)o2)cc1 | 81* | 3 | 36 | · | · | -29
COC(=O)c1c(NC(=O)c2ccco2)sc(C(=O)N2CCCC2)c1C | 13 | -12 | -5 | · | · | 7
Cc1cc(C(=O)NN=C2C3CC4CC(C3)CC2C4)c2ccccc2n1 | 18 | -7 | 76* | · | · | 7
COc1ccc(C2C(C(=O)Nc3cccc(C)n3)CCC(=O)N2c2ccc(OC)cc2)cc1 (stereo unspecified) | 73* | -12 | -2 | · | · | -30
Cc1cc(SCC(=O)N/N=C/c2ccc(O)cc2O)c(C)cc1Br | 78* | 5 | 49* | 1 | · | -29
COc1ccccc1OCC(O)Cn1c(=N)n(Cc2ccccc2)c2ccccc21 (stereo unspecified) | 5 | 27 | -30 | -17 | · | -18
COc1ccc(C(=O)N2CCOCC2c2cc(C(=O)NCc3ccccc3)no2)cc1 (stereo unspecified) | · | · | · | · | 8 | ·
Cc1cc(C)nc(SCc2ccc(C(=O)N/N=C/c3cccc(O)c3O)cc2)n1 | 70* | 42 | 62* | -17 | · | -123
O=C(NCCc1c[nH]c2ccccc12)C(=O)NCC1OCCN1S(=O)(=O)c1ccccc1 (stereo unspecified) | -19 | -2 | -6 | -18 | 5 | 22
N=C(N)c1ccc(OCCCCCOc2ccc(C(=N)N)cc2)cc1 | 67* | 17 | 3 | 1 | 7 | -9
COc1ccc(-c2ccc(OC)c([C@H]3[C@H]4C=CC[C@@H](C)[C@@H]4C(=O)N3Cc3ccccc3)c2)cc1OC | 29 | 9 | · | -40 | 4 | 32
COc1ccc(C(=O)N2CCc3c([nH]c4ccccc34)C2C(F)(F)F)cc1 (stereo unspecified) | 10 | 9 | · | 37 | -3 | 0
Cc1ccc(-n2nc3c(=O)n(CCCC(=O)NCc4ccc(Cl)cc4)nc(C)c3c2C)cc1 | 62* | 16 | · | -4 | · | -7
COc1cccc(C(NC(C)=O)c2ccc3cccnc3c2O)c1 (stereo unspecified) | 72* | 46 | · | · | 48 | -21
COc1cc(OC)c(NC(=O)Cc2ccc(OC)c(S(=O)(=O)N3CCOCC3)c2)cc1Cl | -25 | -5 | · | 0 | -2 | 12
O=C(O)c1ccc(Cl)c(S(=O)(=O)NCC2CCCO2)c1 (stereo unspecified) | -1 | -1 | 57* | -4 | 4 | -2
CC(=O)NC(c1cc(Cl)c2cccnc2c1O)C(C)C (stereo unspecified) | · | 17 | · | · | 65* | 2
Cc1c(Cc2ccccc2)sc(/N=C/c2ccc3ccccc3c2)c1C(N)=O | · | · | 53* | ? | · | ·
O=C(NC(Cc1c[nH]c2ccccc12)C(=O)N/N=C/c1cccc2ccccc12)c1cccs1 (stereo unspecified) | 22 | -7 | -36 | -24 | -9 | 8
Cc1ccc(NC2=C(NCCO)C(=O)c3ccccc3C2=O)cc1 | -27 | -35 | -29 | 59* | · | -53
COc1cc(C2C(C#N)=C(N)Oc3cc(O)ccc32)cc2c1OCO2 (stereo unspecified) | -29 | 15 | -5 | · | 6 | 9
COc1ccc(N(CC(=O)N2CCC(C(N)=O)CC2)S(=O)(=O)c2ccccc2)cc1 | 10 | 11 | · | -1 | · | 10
CCCN1C(=O)CC(c2ccco2)Sc2ccccc21 (stereo unspecified) | 34 | -3 | -8 | -10 | · | 7
